{"data": "Measured values pooled from the literature", "read-out": "cell growth or viability", "note": "Lines come from different studies, so protocols differ."}
{"SMILES": "O=S(=O)(NNc1nnc(Cl)c2ccccc12)c1ccc(F)cc1", "cell line": "Vero", "test": "MTT", "setting": "250 µg/mL", "quantity": "viability", "value": "24.9%"}
{"SMILES": "COC(=O)c1[nH]c(C(=O)OC)c(-c2c[nH]c3ccc(Cl)cc23)c1-c1c[nH]c2ccc(Cl)cc12", "cell line": "RAW264.7", "test": "resazurin", "setting": "72 h", "quantity": "CC50", "value": "> 10 µM"}
{"SMILES": "C=C1CC[C@H]2C(C)=CC[C@H]3C(=C)C(=O)O[C@@H]3[C@@H]12", "cell line": "CHO-K1", "test": "MTT", "setting": "72 h", "quantity": "CC50", "value": "7.3 µM"}
{"SMILES": "COc1ccc2c(Cc3ccccc3F)c3n(c(=O)c2c1OC)CCc1cc2c(cc1-3)OCO2", "cell line": "L929", "test": "CCK-8", "setting": "24 h", "quantity": "IC50", "value": "26.1 µM"}
{"SMILES": "NC(=O)c1ncn([C@@H]2O[C@H](CO)[C@@H](O)[C@H]2O)n1", "cell line": "BHK-21", "test": "WST-1", "setting": "72 h", "quantity": "CC50", "value": "> 100 µM"}
{"SMILES": "Cn1cnc2c1c(=O)n(CC(=O)Nc1c(Cl)cccc1Cl)c(=O)n2C", "cell line": "Vero", "test": "MTT", "setting": "62.5 µg/mL", "quantity": "viability", "value": "99.8%"}
{"SMILES": "COc1ccc(S(=O)(=O)ON=C2C=C(C)C(=O)C(C)=C2)cc1", "cell line": "MDA-MB-436", "quantity": "CC50", "value": "2.85 µM"}
{"SMILES": "C=C1[C@@H]2[C@H]3OC(=O)C(=C)[C@@H]3CCC(=C)[C@@H]2C[C@@H]1OC(C)=O", "cell line": "CHO-K1", "test": "MTT", "setting": "72 h", "quantity": "CC50", "value": "6.9 µM"}
{"SMILES": "O=C1CCN(C(=O)Nc2ccc(F)c(Cl)c2)CN1Cc1ccc(F)cc1F", "cell line": "AML12HBV10", "test": "MTT", "setting": "48 h", "quantity": "CC50", "value": "> 50 µM"}
{"SMILES": "CCNc1nc(Nc2ccc(F)c(Cl)c2)c2ccccc2n1", "cell line": "Vero", "test": "MTT", "setting": "125 µg/mL", "quantity": "viability", "value": "52.9%"}
